# Rows were chosen to be rich in hits. Some 4.7% of all compounds tested hit in one or more screens of this group.
# MC4R antagonist = antagonists of human melanocortin 4 receptor (MC4R). P32245. MC4R-expressing cells, MTII-stimulated cAMP, LANCE TR-FRET. inhibition, % at 6.5 µM. 360,000 compounds, 0.48% hits. AID 540295;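 active = inhibition above its plate's cutoff, the mean of tested wells on that plate plus 3 SD, cut at about 29% in these data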;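 also: 0% = Melanotan II alone and 100% = Melanotan II plus saturating MCL0020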
#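 Assay system: human MC4R-expressing U2OS cells; reagent: Melanotan II stimulation of cells; dosing: 6.5 µM single dose; timing: compound 30 min, challenge 1 h, detection 1 h; signal: TR-FRET cAMP assay; replicates: one well per compound, no replicates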
# MC4R barr agon = agonists of human melanocortin 4 receptor (MC4R) beta-arrestin. P32245. U2OS MC4R beta-arrestin complementation, luminescence; percent of melanotan II response, DMSO zero. 360,000 compounds, 0.98% hits. activation, % at 8.9 µM;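 active = activation above a per-plate cutoff, the mean activation of sample wells on that plate plus 3 SD, cut at about 8% in these data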
# GAA850 FXN act = activators of GAA850 frataxin (FXN) promoter | HEK293 lucGAA850 FXN promoter luciferase reporter, 24 h; percent of 10 µM SAHA response | activation, % at 6 µM | 360,000 compounds, 0.56% hits | AID 540364;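 active = activation above the average of all compounds screened plus 3 SD, cutoff fixed separately per campaign, cut at about 7.5% in these data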;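 also: 0% = DMSO wells and 100% = 10 µM SAHA wells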
# HTR2A ag = mouse HTR2A agonism via beta-arrestin recruitment; CHO-K1 mHTR2A beta-arrestin complementation, luminescence; percent of 30 µM serotonin response; activation, % at 7.6 µM; 360,000 compounds, 0.66% hits;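 active = activation above a run cutoff, the mean activation of all tested compounds plus 3 SD, cut at about 14% in these data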;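 also: 0% = plate median of compound wells and 100% = 30 µM serotonin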
# Target sequence (P35363 whole entry, looked up): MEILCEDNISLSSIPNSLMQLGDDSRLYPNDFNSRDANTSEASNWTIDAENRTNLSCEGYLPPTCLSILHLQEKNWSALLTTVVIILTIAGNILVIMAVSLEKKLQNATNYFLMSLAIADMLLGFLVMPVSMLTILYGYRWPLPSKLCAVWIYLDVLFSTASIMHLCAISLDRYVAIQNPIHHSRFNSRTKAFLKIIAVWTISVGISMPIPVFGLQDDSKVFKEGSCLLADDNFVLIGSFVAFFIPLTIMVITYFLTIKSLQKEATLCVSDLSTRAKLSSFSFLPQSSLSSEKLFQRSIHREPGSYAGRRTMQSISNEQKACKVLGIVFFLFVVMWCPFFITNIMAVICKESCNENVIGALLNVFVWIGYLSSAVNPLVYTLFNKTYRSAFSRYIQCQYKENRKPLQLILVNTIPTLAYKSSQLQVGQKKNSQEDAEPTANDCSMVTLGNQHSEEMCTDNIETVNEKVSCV
# AHR act = activators of human aryl hydrocarbon receptor; AID 2796; 320,000 compounds, 2.5% hits; AHR-responsive luciferase reporter cells, luminescence; P35869; activation, % at 5 µM; in the data active = activation above about 47%;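 also: 0% = vehicle wells and 100% = reference agonist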
# OPRM1 ag = activates human mu opioid receptor in HTR2A counterscreen. shares compounds with HTR2A ag. U2OS OPRM1 beta-arrestin PathHunter, luminescence; DMSO 0%, DAMGO 9.3 µM 100%. activation, % at 9.3 µM. 2,300 compounds, 5.3% hits;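 active = mean activation above the mean of DMSO-only wells plus 3 SD, cut at about 0.5% in these data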
# HTR2A ag conf = mouse HTR2A agonism confirmed | shares compounds with HTR2A ag | CHO-K1 PathHunter beta-arrestin recruitment, luminescence; DMSO 0%, 30 µM serotonin 100% | activation, % at 7.6 µM | 2,300 compounds, 19% hits;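 active = mean activation across triplicates above the hit threshold derived in the original primary screen, cut at about 15% in these data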
# * marks the source's active call; other numbers are inactive results; . = no result given.
SMILES,MC4R antagonist,MC4R barr agon,GAA850 FXN act,HTR2A ag,AHR act,OPRM1 ag,HTR2A ag conf
CC(NC(=O)c1ccc2ccccc2n1)c1ccc(S(N)(=O)=O)cc1 (stereo not drawn),-2,-1,2,17*,13,0,1
O=C(COc1ccccc1)Nc1ccc(-c2ccc(N3CCOCC3)nn2)cc1,0,0,5,3,5,.,.
OCC1OC(n2ccc3c(NO)ncnc32)C(O)C1O (stereo not drawn),8,0,-15,18*,.,0,13
COc1cccc(CNCCNC(=O)c2nonc2N)c1,4,-1,0,19*,0,-1,-5
CN(C)C(CNC(=O)CSc1nc2ccccc2c(=O)n1Cc1ccco1)c1ccccc1 (stereo not drawn),6,3,-1,2,5,.,.
CCc1ccc(Oc2coc3cc(OCC(=O)Nc4cc(C)ccc4C)ccc3c2=O)cc1,2,6,2,-1,1,.,.
Cn1c(=O)c([N+](=O)[O-])c(NCc2ccccc2Cl)c2ccccc21,-13,0,0,-7,45,.,.
O=C(C1CCCCC1)N1C[C@@H](n2cc(-c3ccc(F)cc3)nn2)[C@H](O)C[C@@H]1c1ccccc1,14,2,-4,-7,.,.,.
Cc1ccc(-c2cnc(-c3ccccc3C(=O)O)o2)cc1,1,-1,2,-6,3,.,.
O=C(CN1C(=O)c2cccnc2Oc2ccc(Cl)cc21)Nc1ccccc1F,9,-2,1,19*,18,0,3
CC(=Nc1ccccc1)c1sc2ccccc2c1O,-9,0,5,-1,13,.,.
CCOc1ccc(S(=O)(=O)N2CCC(C(=O)N3CCN(c4ccccc4)CC3)CC2)cc1,-4,4,0,-4,-7,.,.
Cc1nc2ccccc2c(=O)n1/N=C/c1cccnc1,0,1,2,15*,20,-1,-1
O=Cc1cn(CCOc2ccccc2F)c2ccccc12,21,1,3,-10,.,.,.
CN(C(=O)c1cccc(NC(=O)Cc2ccc(NC(=O)C3CCN(C(=O)C4CCCCC4)CC3)cc2)c1)C1CC1,6,-1,-1,16*,.,0.7*,5
COc1ccc(CC(=O)N[C@@H]2c3cc(OC)c(OC)cc3C[C@H]2O)cc1,2,-1,2,18*,.,-1,-3
CC(C)c1nnc(NC(=O)c2ccc3c(c2)OCO3)s1,6,-4,-1,3,2,.,.
CCCn1c(N)c(C(=O)CSc2nnc(-c3cccs3)n2C2CC2)c(=O)[nH]c1=O,-1,-2,-1,28*,0,-1,47*
O=C(CCN1CCN(c2ccccc2F)CC1)Nc1ccc2c(c1)OCO2,-1,0,2,18*,2,0,59*
O=C(NC1CCCC1)c1cccc(S(=O)(=O)N2CCCCC2)c1,-1,0,0,16*,6,0,10
O=C(O)c1ccccc1C(=O)Nc1ccccn1,0,-1,0,8,2,.,.
COC(=O)N1CCCCC1c1cc(C(=O)Nc2cccc3c2CCCC3)no1 (stereo not drawn),-2,-1,2,17*,.,0,-3
Nc1cccc(NC(=O)c2cccs2)c1,5,-2,3,7,21,.,.
O=C(C1=C(O)C(=O)N(Cc2ccco2)C1c1cccc(O)c1)c1ccco1 (stereo not drawn),16,1,-1,17*,-2,0,-5
CC(C)(C)OC(=O)C[C@@H]1C/C=C\C[C@@H](CC(=O)N[C@H](CO)Cc2ccccc2)C(=O)N2CCC[C@H]2COC1=O,12,-1,-3,6,0,.,.

# Screening results from PubChem.
